Experimental findings from ChEMBL document CHEMBL1124984, “Benzophenone dicarboxylic acid antagonists of leukotriene B4. 2. Structure-activity relationships of the lipophilic side chain” (J Med Chem, 1990) are described below.

Assay [1] concerns the target T1, Leukotriene B4 receptor (Homo sapiens) (UniProt Q9NPC1+Q15722). Put plainly: Antagonistic activity against Leukotriene B4 receptor by using [3H]- LTB4 as a radioligand at a concentration of 10e-5 M. Type of assay: functional. In short, it runs like this:
(§1)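 Neutrophil suspensions (≥90% neutrophils, ≥90% viable) at 2 × 10^7 cells/mL in Hanks' balanced salt solution with 0.1% ovalbumin. Cells were incubated 10 min at 4 °C with compound in DMSO and [3H]LTB4 added as a 2.65 nM solution. Cells were spun 2 min through dibutyl/dinonyl phthalate (7:2) and the pellet counted by scintillation. Nonspecific binding was measured with >2000-fold excess unlabeled ligand. Results are % inhibition of specific binding, mean of ≥3 replicates.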

For assay [2], the target named is T1, Leukotriene B4 receptor (Homo sapiens). Description: Antagonistic activity against Leukotriene B4 receptor by using [3H]- LTB4 as a radioligand at a concentration of 10e-6 M. It counts as functional. A digest of the protocol:
as §1

Assay [3] deals with T2, Leukotriene B4 receptor 1 (Homo sapiens, UniProt Q15722). Put plainly: Inhibition of binding of B4 (LTB4) to Leukotriene B4 receptor on intact human neutrophils at a concentration of 10e -8M. In short, it runs like this:
as §1

The target in assay [4] is T2, Leukotriene B4 receptor 1. Put plainly: Inhibition of binding of B4 (LTB4) to its Leukotriene B4 receptor on intact human neutrophils at a concentration of 10e -7M. A digest of the protocol:
as §1

Assay [5] addresses T1, Leukotriene B4 receptor (Homo sapiens). Put plainly: Antagonistic activity against Leukotriene B4 receptor by using [3H]- LTB4 as a radioligand at a concentration of 10e-7 M. Type of assay: functional. In short, it runs like this: as §1
For assay [6] the target is unchanged. Description: Antagonistic activity against Leukotriene B4 receptor by using [3H]- LTB4 as a radioligand at a concentration of 10e-8 M. It counts as functional. In short, it runs like this:
as §1

Assay [7] addresses T2, Leukotriene B4 receptor 1. Put plainly: Inhibition of specific binding of [3H]LTB4 to Leukotriene B4 receptor in human neutrophils.

By inhibition is commonly meant how much of the control response was suppressed. The term IC50 denotes the concentration needed to halve the response being measured. Low readings indicate inhibition by little substance, high ones a need for much substance.

T2 sequence (Q15722 whole entry): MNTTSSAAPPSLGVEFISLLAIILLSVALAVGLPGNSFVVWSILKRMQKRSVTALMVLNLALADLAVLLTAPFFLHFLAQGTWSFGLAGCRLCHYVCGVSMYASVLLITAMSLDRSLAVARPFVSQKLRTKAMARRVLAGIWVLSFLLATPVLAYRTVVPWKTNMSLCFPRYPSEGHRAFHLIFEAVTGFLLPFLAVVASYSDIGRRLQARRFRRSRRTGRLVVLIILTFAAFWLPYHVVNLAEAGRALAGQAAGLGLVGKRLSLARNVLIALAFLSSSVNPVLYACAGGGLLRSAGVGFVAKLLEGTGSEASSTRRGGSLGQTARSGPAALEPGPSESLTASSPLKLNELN
T1 sequence (Q15722 whole entry, looked up): as the sequence (Q15722 whole entry) above
T1 sequence (Q9NPC1 whole entry, looked up): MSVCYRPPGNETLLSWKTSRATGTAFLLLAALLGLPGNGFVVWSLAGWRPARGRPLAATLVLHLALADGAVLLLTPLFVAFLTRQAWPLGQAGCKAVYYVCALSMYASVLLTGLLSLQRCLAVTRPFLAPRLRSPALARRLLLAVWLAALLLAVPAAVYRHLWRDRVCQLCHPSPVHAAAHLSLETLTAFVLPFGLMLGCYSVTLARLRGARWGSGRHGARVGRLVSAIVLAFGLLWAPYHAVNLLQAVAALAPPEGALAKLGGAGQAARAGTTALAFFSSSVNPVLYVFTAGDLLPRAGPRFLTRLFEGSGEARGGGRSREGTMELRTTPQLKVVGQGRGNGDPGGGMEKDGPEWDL

`O=C(O)CCc1cc(C(=O)c2cccc(C(=O)O)c2)ccc1OCCCCc1cccs1`: in assay [1], the inhibition came out at 72%.
With `CCOc1ccc(C(=O)c2cccc(C(=O)O)c2)cc1CCC(=O)O`, the inhibition in assay [2], in assay [3], in assay [4] and in assay [1] was 0% throughout.
Take `O=C(O)CCc1cc(C(=O)c2cccc(C(=O)O)c2)ccc1OCCc1ccccc1`: the values for the inhibition in assay [2] and in assay [1] were 3% and 37%, respectively.
In the case of `O=C(O)CCc1cc(C(=O)c2cccc(C(=O)O)c2)ccc1OCCCCCCCCCCc1ccccc1`, the results for the inhibition in assay [5] and in assay [6] were 28% and 0%, respectively.
Consider `O=C(O)CCc1cc(C(=O)c2cccc(C(=O)O)c2)ccc1OCCCCCCc1ccc(F)cc1`, for which the inhibition came out at 77% in assay [2], 22% in assay [5], 6% in assay [6] and 100% in assay [1].
With `O=C(O)CCc1cc(C(=O)c2cccc(C(=O)O)c2)ccc1OCCCCS(=O)(=O)c1ccccc1`, the inhibition was found to be 4% in assay [2] and 18% in assay [1].
For `O=C(O)CCc1cc(C(=O)c2cccc(C(=O)O)c2)ccc1OCCCCSc1ccccc1` the same measures were 29% and 89%.
Take `COc1ccccc1/C=C/CCCCOc1ccc(C(=O)c2cccc(C(=O)O)c2)cc1CCC(=O)O`: the inhibition in assay [2] was 100%; in assay [5], 88%; in assay [6], 25%; in assay [1], 100%.
Turning to `CCCCCCCCCCCCCCOc1ccc(C(=O)c2cccc(C(=O)O)c2)cc1CCC(=O)O`, the inhibition in assay [2] was found to be 29%; in assay [3], 0%; in assay [4], 0%; in assay [1] it was 73%.
Take `O=C(O)CCc1cc(C(=O)c2cccc(C(=O)O)c2)ccc1OCc1ccccc1`: the inhibition came to 3% in assay [2] and 31% in assay [1].
`CCCCCCCCOc1ccc(C(=O)c2cccc(C(=O)O)c2)cc1CCC(=O)O`: the inhibition in assay [2] is 35%; in assay [3], 0%; in assay [4], 0%; in assay [1], 87%.
As for `COc1cccc(CCCCCCOc2ccc(C(=O)c3cccc(C(=O)O)c3)cc2CCC(=O)O)c1`, the results for the inhibition in assay [2], in assay [5] and in assay [1] were 89%, 46% and 95%, respectively.
In the case of `CC(=O)c1ccc(CCCCCCOc2ccc(C(=O)c3cccc(C(=O)O)c3)cc2CCC(=O)O)cc1`, the inhibition is 90% in assay [2], 46% in assay [5] and 11% in assay [6].
`COc1ccc(/C=C\CCCCOc2ccc(C(=O)c3cccc(C(=O)O)c3)cc2CCC(=O)O)cc1`: the inhibition in assay [2] turned out to be 76%; in assay [5], 31%; in assay [6], 0%; in assay [1], 90%.
For `COc1ccc(C(=O)c2cccc(C(=O)O)c2)cc1CCC(=O)O`, the inhibition came to 7% in assay [2] and 0% in assay [1].
`O=C(O)CCc1cc(C(=O)c2cccc(C(=O)O)c2)ccc1OCCCCCCc1ccccc1`: the inhibition came out at 85% in assay [2], 14% in assay [3], 36% in assay [4] and 100% in assay [1].
As to `O=C(O)CCc1cc(C(=O)c2cccc(C(=O)O)c2)ccc1OCCCc1ccccc1`, the inhibition is 19% in assay [2] and 60% in assay [1].
Turning to `COc1cccc(/C=C/CCCCOc2ccc(C(=O)c3cccc(C(=O)O)c3)cc2CCC(=O)O)c1`, the inhibition is 91% in assay [2], 49% in assay [5], 13% in assay [6] and 99% in assay [1].
`CCCCCCCCCCOc1ccc(C(=O)c2cccc(C(=O)O)c2)cc1CCC(=O)O`: the inhibition was determined as 60% in assay [2], 7% in assay [4] and 95% in assay [1].
In the case of `CCCCCCOc1ccc(C(=O)c2cccc(C(=O)O)c2)cc1CCC(=O)O`, the inhibition in assay [2] is 10%; in assay [3], 0%; in assay [4] it was 0%; in assay [1] it was 56%.
`Cc1ccc(/C=C/CCCCOc2ccc(C(=O)c3cccc(C(=O)O)c3)cc2CCC(=O)O)cc1`: the inhibition in assay [2] is 96%; in assay [5], 73%; in assay [6], 24%.
As to `COc1ccc(/C=C/CCCCOc2ccc(C(=O)c3cccc(C(=O)O)c3)cc2CCC(=O)O)cc1`, the inhibition is 95% in assay [2], 88% in assay [5], 40% in assay [6] and 100% in assay [1]. In addition, the IC50 in assay [7] came to 13.2 nM.
With `O=C(O)CCc1cc(C(=O)c2cccc(C(=O)O)c2)ccc1OCCCC/C=C/c1ccccc1`, the inhibition in assay [2] worked out at 92%; in assay [5], 34%; in assay [6], 3%; in assay [1], 100%.
Regarding `C[S+]([O-])c1ccc(/C=C/CCCCOc2ccc(C(=O)c3cccc(C(=O)O)c3)cc2CCC(=O)O)cc1` (stereo not drawn), the inhibition in assay [2] was 95%; in assay [5] it was 86%; in assay [6], 36%; in assay [1], 99%.
In the same order, the values of `O=C(O)CCc1cc(C(=O)c2cccc(C(=O)O)c2)ccc1OCCCCCCc1ccc(Cl)cc1` are 93%, 42%, 15% and 100%.
As to `O=C(O)CCc1cc(C(=O)c2cccc(C(=O)O)c2)ccc1OCCCCCCc1ccc(O)cc1`, the inhibition in assay [2] came out at 90%; in assay [5], 43%; in assay [6] it was 6%; in assay [1], 100%.
`COc1ccc(CCCCCCOc2ccc(C(=O)c3cccc(C(=O)O)c3)cc2CCC(=O)O)cc1`: the inhibition in assay [2] is 96%; in assay [5] it was 68%; in assay [6], 18%; in assay [1], 100%.
For `CSc1ccc(/C=C/CCCCOc2ccc(C(=O)c3cccc(C(=O)O)c3)cc2CCC(=O)O)cc1`, the results for the inhibition in assay [2], in assay [5] and in assay [1] were 79%, 18% and 100%, respectively.
Consider `CS(=O)(=O)c1ccc(/C=C/CCCCOc2ccc(C(=O)c3cccc(C(=O)O)c3)cc2CCC(=O)O)cc1`, for which the inhibition was 89% in assay [2], 60% in assay [5], 31% in assay [6] and 98% in assay [1].
As to `O=C(O)CCc1cc(C(=O)c2cccc(C(=O)O)c2)ccc1OCCCCOc1ccccc1`, the inhibition in assay [2] stood at 16%; in assay [1] it was 67%.
As for `COc1ccc(C#CCCCCOc2ccc(C(=O)c3cccc(C(=O)O)c3)cc2CCC(=O)O)cc1`, the inhibition in assay [2] was found to be 90%; in assay [5], 45%; in assay [6], 9%; in assay [1] it was 100%.
Turning to `O=C(O)CCc1cc(C(=O)c2cccc(C(=O)O)c2)ccc1OCCCC[S+]([O-])c1ccccc1` (stereo not drawn), the inhibition in assay [2] is 0%; in assay [1], 22%.
On to `COc1ccccc1CCCCCCOc1ccc(C(=O)c2cccc(C(=O)O)c2)cc1CCC(=O)O`, for which the inhibition in assay [2] was 91%; in assay [5], 3%; in assay [6], 5%; in assay [1], 100%.
For `O=C(O)CCc1cc(C(=O)c2cccc(C(=O)O)c2)ccc1OCCCCc1ccccc1`, the inhibition in assay [2] worked out at 21%; in assay [1], 78%.
`COc1ccc(/C=C/CCCCOc2ccc(C(=O)c3cccc(C(=O)O)c3)cc2CCC(=O)O)c(OC)c1`: the inhibition stood at 96% in assay [2], 66% in assay [5], 20% in assay [6] and 100% in assay [1].
